Assay results reported in ChEMBL document CHEMBL3612001, “Design and discovery of 2-(4-(1H-tetrazol-5-yl)-1H-pyrazol-1-yl)-4-(4-phenyl)thiazole derivatives as cardiotonic agents via inhibition of PDE3” (Bioorg Med Chem, 2015).

Experiments:
[1] = test system: Mus musculus; test: Toxicity in Swiss albino mouse assessed as changes in morbidity at 100 mg/kg, po dosed once orally for 28 days; format: organism-based; details: in vivo, 672 h
Procedure, shortened: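 Sub-acute oral study in Swiss albino mice, 20–25 g, 3 male + 3 female per group, 7-day acclimatisation, 22 ± 5 °C, 12 h light/dark cycle, standard feed and water ad libitum. Compound dissolved in DMSO, suspended in 0.7% CMC, given orally once daily for 28 days at 0.1, 1, 10 or 100 mg/kg, against vehicle controls. Animals observed throughout; gross pathology with absolute and relative organ weights at end; n = 6.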

[2] = test system: Mus musculus; test: Toxicity in Swiss albino mouse assessed as changes in total protein level at 100 mg/kg, po dosed once orally for 28 days (reference value: 3.45 +/- 0.45 […]); format: organism-based; details: in vivo, 672 h
[3] = test system: Mus musculus; test: Toxicity in Swiss albino mouse assessed as changes in SGOT level at 100 mg/kg, po dosed once orally for 28 days (reference value: 112.7 +/- 10.6 U/L); format: organism-based; details: in vivo, 672 h
[4] = test system: Mus musculus; test: Toxicity in Swiss albino mouse assessed as changes in albumin level at 100 mg/kg, po dosed once orally for 28 days (reference value: 2.78 +/- 1.82 g/dL); format: organism-based; details: in vivo, 672 h
[5] = test system: Mus musculus; test: Toxicity in Swiss albino mouse assessed as changes in creatinine level at 10 mg/kg, po dosed once orally for 28 days (reference value: 0.04 +/- 0.37 mg/dL); format: organism-based; details: in vivo, 672 h
[6] = test system: Mus musculus; test: Toxicity in Swiss albino mouse assessed as changes in SGPT level at 100 mg/kg, po dosed once orally for 28 days (reference value: 41.46 +/- 17.25 U/L); format: organism-based; details: in vivo, 672 h
[7] = test system: Mus musculus; test: Toxicity in Swiss albino mouse assessed as changes in body weight at 100 mg/kg, po dosed once orally for 28 days (reference value: 31.2 +/- 1.6g); format: organism-based; details: in vivo, 672 h
[8] = test system: Cardiac atrium; test: Cardiotonic activity in reserpine-pretreated and spontaneously beating rat atria assessed as inotropic activity by measuring contractile force at 1 uM (reference value: 100%); format: functional
Procedure, shortened: (§1)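 Male Wistar rats (250–350 g) given reserpine 5 mg/kg ip 24 h before euthanasia under thiopental 80 mg/kg ip. Whole atria mounted in Krebs–Henseleit (95% O2/5% CO2, 35–37 °C, pH 7.35–7.45) at ~0.5 g resting tension, equilibrated 40–50 min. Used only if unresponsive to tyramine 1.5 μM. Compound added cumulatively (1–100 μM). Isometric force and rate recorded, six atria per compound.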

[9] = test system: Mus musculus; test: Toxicity in Swiss albino mouse assessed as changes in creatinine level at 100 mg/kg, po dosed once orally for 28 days (reference value: 0.04 +/- 0.37 mg/dL); format: organism-based; details: in vivo, 672 h
[10] = test system: Mus musculus; test: Toxicity in Swiss albino mouse assessed as changes in haemoglobin level at 0.1 mg/kg, po dosed once orally for 28 days (reference value: 13.87 +/- 0.46 g/dL); format: organism-based; details: in vivo, 672 h
[11] = test system: Mus musculus; test: Toxicity in Swiss albino mouse assessed as changes in creatinine level at 1 mg/kg, po dosed once orally for 28 days (reference value: 0.04 +/- 0.37 mg/dL); format: organism-based; details: in vivo, 672 h
[12] = test system: Cardiac atrium; test: Cardiotonic activity in reserpine-pretreated and spontaneously beating rat atria assessed as inotropic activity by measuring contractile force at 100 uM (reference value: 100%); format: functional; procedure, shortened: as §1
[13] = test system: Mus musculus; test: Toxicity in Swiss albino mouse assessed as changes in ALP level at 1 mg/kg, po dosed once orally for 28 days (reference value: 132.4 +/- 6.26 U/L); format: organism-based; details: in vivo, 672 h
[14] = test system: Mus musculus; test: Toxicity in Swiss albino mouse assessed as changes in haemoglobin level at 100 mg/kg, po dosed once orally for 28 days (reference value: 13.87 +/- 0.46 g/dL); format: organism-based; details: in vivo, 672 h
[15] = test system: Mus musculus; test: Toxicity in Swiss albino mouse assessed as changes in albumin level at 1 mg/kg, po dosed once orally for 28 days (reference value: 2.78 +/- 1.82 g/dL); format: organism-based; details: in vivo, 672 h
[16] = test system: Mus musculus; test: Toxicity in Swiss albino mouse assessed as changes in ALP level at 100 mg/kg, po dosed once orally for 28 days (reference value: 132.4 +/- 6.26 U/L); format: organism-based; details: in vivo, 672 h
[17] = test system: Mus musculus; test: Toxicity in Swiss albino mouse assessed as changes in cholesterol level at 10 mg/kg, po dosed once orally for 28 days (reference value: 138.43 +/- 1.52 mg/dL); format: organism-based; details: in vivo, 672 h
[18] = test system: Mus musculus; test: Toxicity in Swiss albino mouse assessed as changes in SGOT level at 0.1 mg/kg, po dosed once orally for 28 days (reference value: 112.7 +/- 10.6 U/L); format: organism-based; details: in vivo, 672 h
[19] = test system: Mus musculus; test: Toxicity in Swiss albino mouse assessed as changes in cholesterol level at 0.1 mg/kg, po dosed once orally for 28 days (reference value: 138.43 +/- 1.52 mg/dL); format: organism-based; details: in vivo, 672 h
[20] = test system: Mus musculus; test: Toxicity in Swiss albino mouse assessed as changes in SGPT level at 10 mg/kg, po dosed once orally for 28 days (reference value: 41.46 +/- 17.25 U/L); format: organism-based; details: in vivo, 672 h
[21] = test system: Mus musculus; test: Toxicity in Swiss albino mouse assessed as changes in cholesterol level at 100 mg/kg, po dosed once orally for 28 days (reference value: 138.43 +/- 1.52 mg/dL); format: organism-based; details: in vivo, 672 h
[22] = test system: Cardiac atrium; test: Toxic cardiotonic activity in reserpine-pretreated and spontaneously beating rat atria assessed as chronotropic activity by measuring contractile frequency rate at 1 uM (reference value: 100%); format: toxicity; procedure, shortened: as §1
[23] = test system: Mus musculus; test: Toxicity in Swiss albino mouse assessed as changes in triglycerides level at 0.1 mg/kg, po dosed once orally for 28 days (reference value: 263.69 +/- 3.38 mg/dL); format: organism-based; details: in vivo, 672 h
[24] = test system: Mus musculus; test: Toxicity in Swiss albino mouse assessed as changes in haemoglobin level at 1 mg/kg, po dosed once orally for 28 days (reference value: 13.87 +/- 0.46 g/dL); format: organism-based; details: in vivo, 672 h
[25] = test system: Mus musculus; test: Toxicity in Swiss albino mouse assessed as changes in triglycerides level at 1 mg/kg, po dosed once orally for 28 days (reference value: 263.69 +/- 3.38 mg/dL); format: organism-based; details: in vivo, 672 h
[26] = test system: Mus musculus; test: Toxicity in Swiss albino mouse assessed as changes in creatinine level at 0.1 mg/kg, po dosed once orally for 28 days (reference value: 0.04 +/- 0.37 mg/dL); format: organism-based; details: in vivo, 672 h

Fc1ccc(-c2csc(-n3cc(-c4nnn[nH]4)cn3)n2)cc1
Activity [1]: Non-toxic
Activity [2]: 4.54 g/dL
Activity [3]: 111.6 U/L
Activity [4]: 2.59 g/dL
Activity [5]: 0.04 mg/dL
Activity [6]: 42.1 U/L
Activity [7]: 33 g
Activity [8]: 110%
Activity [9]: 0.05 mg/dL
Activity [10]: 14.5 g/dL
Activity [11]: 0.04 mg/dL
Activity [12]: 163%
Activity [13]: 136.6 U/L
Activity [14]: 15.24 g/dL
Activity [15]: 2.61 g/dL
Activity [16]: 134.02 U/L
Activity [17]: 135.4 mg/dL
Activity [18]: 107.8 U/L
Activity [19]: 125.66 mg/dL
Activity [20]: 41.8 U/L
Activity [21]: 134.3 mg/dL
Activity [22]: 108%
Activity [23]: 254.1 mg/dL
Activity [24]: 15.34 g/dL
Activity [25]: 247.26 mg/dL
Activity [26]: 0.04 mg/dL
